Laboratory results reported in ChEMBL document CHEMBL3045973, “Synthesis and insecticidal activity of novel 4beta-halogenated benzoylamino podophyllotoxins against Pieris rapae Linnaeus” (2002).
The source made the active and inactive calls. The rule behind the calls is not given here.

Legend:
Pieris rapae [1] = experiment: Insecticidal activity against fifth-instar larvae of Pieris rapae fed on compound treated cabbage leaf assessed as mortality at 250 ppm dipped for 3 secs measured after 15 days (reference value: 10 1.22%); type: functional
Pieris rapae [2] = experiment: Insecticidal activity against fifth-instar larvae of Pieris rapae fed on compound treated cabbage leaf assessed as paralysis at 250 ppm dipped for 3 secs measured after 48 hr relative to control; type: functional, organism-based
Pieris rapae [3] = experiment: Insecticidal activity against fifth-instar larvae of Pieris rapae fed on compound treated cabbage leaf assessed as change in spontaneous movement at 250 ppm dipped for 3 secs measured after 24 hr relative to control; type: functional, organism-based
Pieris rapae [4] = experiment: Insecticidal activity against fifth-instar larvae of Pieris rapae fed on compound treated cabbage leaf assessed as inhibition of reproduction in pupated adultoids at 250 ppm dipped for 3 secs relative to control; type: functional, organism-based
Pieris rapae [5] = experiment: Insecticidal activity against fifth-instar larvae of Pieris rapae fed on compound treated cabbage leaf assessed as delay in metamorophosis at 250 ppm dipped for 3 secs relative to control; type: functional, organism-based
Method in brief: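 Fifth-instar P. rapae larvae dosed by the leaf-dipping method at 250 ppm. Development time from larva to adulthood was compared with a control group.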

Pieris rapae [6] = experiment: Insecticidal activity against fifth-instar larvae of Pieris rapae fed on compound treated cabbage leaf assessed as loss of body fluid at 250 ppm dipped for 3 secs measured after 48 hr relative to control; type: functional, organism-based
Pieris rapae [7] = experiment: Insecticidal activity against fifth-instar larvae of Pieris rapae fed on compound treated cabbage leaf assessed as mortality at 250 ppm dipped for 3 secs measured after 10 days (reference value: 6.67 1.56%); type: functional
Pieris rapae [8] = experiment: Insecticidal activity against fifth-instar larvae of Pieris rapae fed on compound treated cabbage leaf assessed as immobilization at 250 ppm dipped for 3 secs measured after 48 hr relative to control; type: functional, organism-based
Pieris rapae [9] = experiment: Insecticidal activity against fifth-instar larvae of Pieris rapae fed on compound treated cabbage leaf assessed as mortality at 250 ppm dipped for 3 secs measured after 5 days (reference value: 0%); type: functional

| SMILES | mortality (Pieris rapae [1]) [%] | Activity (Pieris rapae [2]) | Activity (Pieris rapae [3]) | Activity (Pieris rapae [4]) | Activity (Pieris rapae [5]) | Activity (Pieris rapae [6]) | mortality (Pieris rapae [7]) [%] | Activity (Pieris rapae [8]) | mortality (Pieris rapae [9]) [%] |
| --- | --- | --- | --- | --- | --- | --- | --- | --- | --- |
| COc1cc([C@@H]2c3cc4c(cc3[C@@H](NC(=O)c3cccc(Cl)c3)[C@H]3COC(=O)[C@H]23)OCO4)cc(OC)c1OC | 94.73 | Active | Active | Active | Active | Active | 54.25 | Active | 16.56 |
| COc1cc([C@@H]2c3cc4c(cc3[C@@H](N)[C@H]3COC(=O)[C@H]23)OCO4)cc(OC)c1OC [4BETA-NH2-PODOPHYLLOTOXIN] | 49.48 | Active | Active | Active | Active | Active | 36.43 | Active | 21.69 |
| COc1cc([C@@H]2c3cc4c(cc3[C@@H](NC(=O)c3ccccc3F)[C@H]3COC(=O)[C@H]23)OCO4)cc(OC)c1OC | 68.42 | Active | Active | Active | Active | Active | 46.41 | Active | 22.68 |
| COc1cc([C@@H]2c3cc4c(cc3[C@@H](NC(=O)c3ccc(F)cc3)[C@H]3COC(=O)[C@H]23)OCO4)cc(OC)c1OC | 66.76 | Active | Active | Active | Active | Active | 44.74 | Active | 11.11 |
| CCOP(=S)(OCC)Oc1ccc([N+](=O)[O-])cc1 [PARATHION] |  |  |  |  |  |  |  |  | 100 |
| COc1cc([C@@H]2c3cc4c(cc3[C@@H](NC(=O)c3cccc(Br)c3)[C@H]3COC(=O)[C@H]23)OCO4)cc(OC)c1OC | 85.42 | Active | Active | Active | Active | Active | 69.23 | Active | 46.15 |
| COc1cc([C@@H]2c3cc4c(cc3[C@@H](NC(=O)c3ccc(Cl)cc3)[C@H]3COC(=O)[C@H]23)OCO4)cc(OC)c1OC | 94.95 | Active | Active | Active | Active | Active | 72.08 | Active | 36.84 |
| COc1cc([C@@H]2c3cc4c(cc3[C@@H](NC(=O)c3ccc(Br)cc3)[C@H]3COC(=O)[C@H]23)OCO4)cc(OC)c1OC | 85.97 | Active | Active | Active | Active | Active | 51.85 | Active | 14.81 |
| COc1cc([C@@H]2c3cc4c(cc3[C@@H](NC(=O)c3cccc(F)c3)[C@H]3COC(=O)[C@H]23)OCO4)cc(OC)c1OC | 86.7 | Active | Active | Active | Active | Active | 49.46 | Active | 18.57 |
| COc1cc([C@@H]2c3cc4c(cc3[C@@H](NC(=O)c3ccc(I)cc3)[C@H]3COC(=O)[C@H]23)OCO4)cc(OC)c1OC | 73.87 | Active | Active | Active | Active | Active | 48.28 | Active | 20.73 |
| COc1cc([C@@H]2c3cc4c(cc3[C@@H](NC(=O)c3cccc(I)c3)[C@H]3COC(=O)[C@H]23)OCO4)cc(OC)c1OC | 69.69 | Active | Active | Active | Active | Active | 40.71 | Active | 8.35 |
| COc1cc([C@@H]2c3cc4c(cc3[C@@H](NC(=O)c3ccccc3Cl)[C@H]3COC(=O)[C@H]23)OCO4)cc(OC)c1OC | 65.56 | Active | Active | Active | Active | Active | 36.36 | Active | 4.54 |
| COc1cc([C@@H]2c3cc4c(cc3[C@@H](NC(=O)c3ccccc3I)[C@H]3COC(=O)[C@H]23)OCO4)cc(OC)c1OC | 69.69 | Active | Active | Active | Active | Active | 48.36 | Active | 12.62 |
| COc1cc([C@@H]2c3cc4c(cc3[C@@H](NC(=O)c3ccccc3Br)[C@H]3COC(=O)[C@H]23)OCO4)cc(OC)c1OC | 74.74 | Active | Active | Active | Active | Active | 44.78 | Active | 4.35 |
| COc1cc([C@@H]2c3cc4c(cc3[C@H](O)[C@H]3COC(=O)[C@H]23)OCO4)cc(OC)c1OC [PODOFILOX] | 74.74 | Active | Active | Active | Active | Active | 53.36 | Active | 34.02 |
